Results published in ChEMBL document CHEMBL1926536, “Synthesis, molecular modeling studies and biological evaluation of fluorine substituted analogs of GW 501516” (Bioorg Med Chem, 2011).
pEC50: −log10 of the molar value.

Legend:
[1] = target: T1, Peroxisome proliferator-activated receptor alpha (Homo sapiens, UniProt Q07869); assay: Agonist activity at human PPARalpha ligand binding domain expressed in COS-1 cells co-transfected with Gal4 after 24 hrs by luciferase reporter gene assay; format: cell-based
T1 sequence (Q07869 whole entry): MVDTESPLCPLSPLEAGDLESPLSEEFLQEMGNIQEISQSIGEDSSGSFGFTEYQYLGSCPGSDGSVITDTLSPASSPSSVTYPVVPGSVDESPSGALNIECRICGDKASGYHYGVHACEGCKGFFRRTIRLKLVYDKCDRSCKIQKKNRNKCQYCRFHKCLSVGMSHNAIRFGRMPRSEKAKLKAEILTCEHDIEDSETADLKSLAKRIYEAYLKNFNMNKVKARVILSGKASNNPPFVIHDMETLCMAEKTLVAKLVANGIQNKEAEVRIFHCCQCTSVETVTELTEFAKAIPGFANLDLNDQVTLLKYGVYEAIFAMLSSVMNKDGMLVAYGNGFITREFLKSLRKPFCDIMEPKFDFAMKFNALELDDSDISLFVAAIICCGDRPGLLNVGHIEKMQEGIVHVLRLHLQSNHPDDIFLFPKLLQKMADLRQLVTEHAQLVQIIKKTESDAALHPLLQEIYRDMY

[2] = target: T2, Peroxisome proliferator-activated receptor delta (Homo sapiens, UniProt Q03181); assay: Agonist activity at human PPARdelta ligand binding domain expressed in COS-1 cells after 24 hrs by luciferase reporter gene-based luminometric analysis; format: cell-based
T2 sequence (Q03181 whole entry): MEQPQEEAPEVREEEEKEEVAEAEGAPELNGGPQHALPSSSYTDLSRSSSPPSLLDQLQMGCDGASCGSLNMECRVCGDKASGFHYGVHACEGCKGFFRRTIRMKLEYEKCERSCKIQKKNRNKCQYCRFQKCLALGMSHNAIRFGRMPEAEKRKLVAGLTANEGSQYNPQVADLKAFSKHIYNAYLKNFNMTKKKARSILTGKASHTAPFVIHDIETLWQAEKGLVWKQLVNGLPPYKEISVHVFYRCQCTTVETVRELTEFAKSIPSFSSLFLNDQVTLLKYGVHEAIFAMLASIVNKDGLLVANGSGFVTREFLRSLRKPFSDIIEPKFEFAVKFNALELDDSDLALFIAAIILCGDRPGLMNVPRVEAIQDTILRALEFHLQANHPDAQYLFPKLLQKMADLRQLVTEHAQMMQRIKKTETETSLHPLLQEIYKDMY

[3] = target: T3, Peroxisome proliferator-activated receptor gamma (Homo sapiens, UniProt P37231); format: cell-based, COS-1
T3 sequence (P37231 whole entry): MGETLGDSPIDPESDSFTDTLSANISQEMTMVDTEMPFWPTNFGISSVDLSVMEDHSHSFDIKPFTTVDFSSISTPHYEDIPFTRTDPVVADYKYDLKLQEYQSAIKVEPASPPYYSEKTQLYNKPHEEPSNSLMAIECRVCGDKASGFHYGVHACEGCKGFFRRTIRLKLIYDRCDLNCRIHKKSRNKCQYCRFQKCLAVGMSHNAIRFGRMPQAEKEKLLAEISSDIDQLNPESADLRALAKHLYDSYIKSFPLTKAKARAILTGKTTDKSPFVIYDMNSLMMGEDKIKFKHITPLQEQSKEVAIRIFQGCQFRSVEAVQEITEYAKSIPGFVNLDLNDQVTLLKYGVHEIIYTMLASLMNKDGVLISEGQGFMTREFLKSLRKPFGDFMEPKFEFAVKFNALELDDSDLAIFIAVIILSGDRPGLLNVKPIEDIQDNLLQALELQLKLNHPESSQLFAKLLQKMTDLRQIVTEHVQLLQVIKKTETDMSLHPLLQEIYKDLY

[4] = Induction of [14C]oleic acid oxidation in a human myotubes after 4 days by beta liquid scintillation counting; format: functional
Method in brief: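 Satellite cells from human abdominal muscle biopsies of healthy donors, differentiated to myotubes for 7 days in DMEM (5.5 mM glucose) with 2% FCS and 25 pM insulin. Then [1-14C]oleic acid (1 µCi/mL, 100 µM) in DPBS with 10 mM HEPES and 1 mM L-carnitine, 4 h at 37 °C. Trapped CO2 counted by scintillation, normalized to protein. EC50 from three independent experiments in quadruplicate, mean ± SD.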

Row | Compound | pEC50 [1] | pEC50 [2] | pEC50 [3] | pEC50 [4]
1 | CC/C=C\C/C=C\C/C=C\C/C=C\CC/C=C/C=C/C(=O)O | 7.49 | < 6.00 | < 6.00 | 
2 | Cc1cc(SCc2sc(-c3ccc(C(F)(F)F)cc3)nc2C)ccc1OC(F)C(=O)O (racemic) | 6.25 | 7.26 | < 6.00 | 8.43
3 | CCc1cc(SCc2sc(-c3ccc(C(F)(F)F)cc3)nc2C)ccc1OC(F)C(=O)O (racemic) | 6.15 | 6.54 | < 6.00 | 8.30
4 | Cc1nc(-c2ccc(C(F)(F)F)cc2)sc1CSc1ccc(OC(F)C(=O)O)c(C(C)C)c1 (racemic) | 6.13 | 6.24 | < 6.00 | 7.50
5 | Cc1cc(SCc2sc(-c3ccc(C(F)(F)F)cc3)nc2C)ccc1OCC(=O)O [GW501516] |  |  |  | 10.52
6 | CN(CCOc1ccc(CC2SC(=O)NC2=O)cc1)c1ccccn1 (configuration not stated) [ROSIGLITAZONE] |  |  |  | < 6.00
